Test results from ChEMBL document CHEMBL1148547, “The structure-activity relationships of mansonone F, a potent anti-MRSA sesquiterpenoid quinone: SAR studies on the C6 and C9 analogs” (2006).
In brackets after ≈: the same amount, converted by molar mass.

How the values were obtained:
Type in all cases: functional
[1] = test system: Staphylococcus aureus; test: Antibacterial activity against methicillin-resistant Staphylococcus aureus
In short: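 Agar dilution MIC on Mueller–Hinton agar, run per the NCCLS procedure. Test organisms were clinical isolates collected from Seoul hospitals between 1997 and 1999 and stored at -70 °C until use.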

[2] = test system: Micrococcus luteus; test: Antibacterial activity against Micrococcus luteus ATCC 10240
In short: (§1)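 MIC by agar dilution on Mueller–Hinton agar, following the NCCLS procedure.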

[3] = test system: Micrococcus luteus; test: Antibacterial activity against Micrococcus luteus ATCC 9341; in short: as §1
[4] = test system: Staphylococcus epidermidis; test: Antibacterial activity against Staphylococcus epidermidis ATCC 12228; in short: as §1
[5] = test system: Staphylococcus aureus; test: Antibacterial activity against Staphylococcus aureus; in short: as §1
[6] = test system: Bacillus subtilis; test: Antibacterial activity against Bacillus subtilis ATCC 6633; in short: as §1
[7] = test system: Staphylococcus aureus; test: Antibacterial activity against Staphylococcus aureus ATCC 6538P; in short: as §1
[8] = test system: Staphylococcus aureus; test: Antibacterial activity against Staphylococcus aureus ATCC 25923; in short: as §1
[9] = test system: Bacillus cereus; test: Antibacterial activity against Bacillus cereus ATCC 27348; in short: as §1
[10] = test system: Staphylococcus aureus; test: Antibacterial activity against Staphylococcus aureus ATCC 29213; in short: as §1
[11] = test system: Klebsiella pneumoniae; test: Antibacterial activity against Klebsiella pneumoniae ATCC 10031; in short: as §1

Row | SMILES | MIC50 [1] | MIC90 [1] | further results
1 | CC1=COC2=C(Br)C(=O)C(=O)c3c(C)ccc1c32 | 8 µg/mL (≈ 26.2 µM) | 16 µg/mL (≈ 52.4 µM) | 
2 | CC1=COC2=C(C)C(=O)C(=O)c3c(C(C)C)ccc1c32 | 4 µg/mL (≈ 14.9 µM) | 16 µg/mL (≈ 59.6 µM) | 
3 | CCc1ccc2c3c1C(=O)C(=O)C(C)=C3OC=C2C | 8 µg/mL (≈ 31.5 µM) | 16 µg/mL (≈ 62.9 µM) | 
4 | COc1ccc2c3c1C(=O)C(=O)C(C)=C3OC=C2C | 8 µg/mL (≈ 31.2 µM) | 8 µg/mL (≈ 31.2 µM) | 
5 | CCCCc1ccc2c3c1C(=O)C(=O)C(C)=C3OC=C2C | 0.5 µg/mL (≈ 1.77 µM) | 0.5 µg/mL (≈ 1.77 µM) | MIC [2]: 0.25 µg/mL (≈ 0.885 µM); MIC [3]: 0.25 µg/mL (≈ 0.885 µM); MIC [4]: 0.25 µg/mL (≈ 0.885 µM); MIC ([5]; Smith): 0.25 µg/mL (≈ 0.885 µM); MIC ([5]; TMS 33): 0.5 µg/mL (≈ 1.77 µM); MIC ([5]; TMS 64): 0.25 µg/mL (≈ 0.885 µM); MIC ([5]; TMS 417): 0.25 µg/mL (≈ 0.885 µM); MIC [6]: 0.5 µg/mL (≈ 1.77 µM); MIC [7]: 0.25 µg/mL (≈ 0.885 µM); MIC [8]: 0.25 µg/mL (≈ 0.885 µM); MIC [9]: 1 µg/mL (≈ 3.54 µM); MIC [10]: 0.25 µg/mL (≈ 0.885 µM); MIC [11]: 2 µg/mL (≈ 7.08 µM)
6 | CC1=COC2=C(CBr)C(=O)C(=O)c3c(C)ccc1c32 | 16 µg/mL (≈ 50.1 µM) | 16 µg/mL (≈ 50.1 µM) | 
7 | COC(=O)C1=C2OC=C(C)c3ccc(C)c(c32)C(=O)C1=O | 16 µg/mL (≈ 56.3 µM) | 32 µg/mL (≈ 113 µM) | 
8 | CC1=COC2=C(C)C(=O)C(=O)c3c(C)ccc1c32 [MANSONONE F] | 2 µg/mL (≈ 8.32 µM) | 4 µg/mL (≈ 16.6 µM) | MIC [2]: 1 µg/mL (≈ 4.16 µM); MIC [3]: 1 µg/mL (≈ 4.16 µM); MIC [4]: 0.5 µg/mL (≈ 2.08 µM); MIC ([5]; Smith): 4 µg/mL (≈ 16.6 µM); MIC ([5]; TMS 33): 8 µg/mL (≈ 33.3 µM); MIC ([5]; TMS 64): 8 µg/mL (≈ 33.3 µM); MIC ([5]; TMS 417): 4 µg/mL (≈ 16.6 µM); MIC [6]: 2 µg/mL (≈ 8.32 µM); MIC [7]: 4 µg/mL (≈ 16.6 µM); MIC [8]: 1 µg/mL (≈ 4.16 µM); MIC [9]: 4 µg/mL (≈ 16.6 µM); MIC [10]: 4 µg/mL (≈ 16.6 µM); MIC [11]: 8 µg/mL (≈ 33.3 µM)
9 | CC1=COC2=CC(=O)C(=O)c3c(C)ccc1c32 | 8 µg/mL (≈ 35.4 µM) | 16 µg/mL (≈ 70.7 µM) | 
10 | CCCC1=C2OC=C(C)c3ccc(C)c(c32)C(=O)C1=O | 4 µg/mL (≈ 14.9 µM) | 8 µg/mL (≈ 29.8 µM) | 
11 | CC1=COC2=CC(=O)C(=O)c3cccc1c32 | > 32 µg/mL | > 32 µg/mL | 
12 | COC(=O)c1ccc2c3c1C(=O)C(=O)C(C)=C3OC=C2C | 16 µg/mL (≈ 56.3 µM) | 16 µg/mL (≈ 56.3 µM) | 
13 | CCC1=C2OC=C(C)c3ccc(C)c(c32)C(=O)C1=O | 16 µg/mL (≈ 62.9 µM) | > 32 µg/mL | 
14 | CC1=COC2=C(C)C(=O)C(=O)c3cccc1c32 | 8 µg/mL (≈ 35.4 µM) | 8 µg/mL (≈ 35.4 µM) | 
15 | CN[C@H](CC(C)C)C(=O)N[C@H]1C(=O)N[C@@H](CC(N)=O)C(=O)N[C@H]2C(=O)N[C@H]3C(=O)N[C@H](C(=O)N[C@H](C(=O)O)c4cc(O)cc(O)c4-c4cc3ccc4O)[C@H](O)c3ccc(c(Cl)c3)Oc3cc2cc(c3O[C@@H]2O[C@H](CO)[C@@H](O)[C@H](O)[C@H]2O[C@H]2C[C@](C)(N)[C@H](O)[C@H](C)O2)Oc2ccc(cc2Cl)[C@H]1O [VANCOMYCIN] | 2 µg/mL (≈ 1.38 µM) | 2 µg/mL (≈ 1.38 µM) | MIC [2]: 4 µg/mL (≈ 2.76 µM); MIC [3]: 8 µg/mL (≈ 5.52 µM); MIC [4]: 8 µg/mL (≈ 5.52 µM); MIC [6]: 0.5 µg/mL (≈ 0.345 µM); MIC [8]: 8 µg/mL (≈ 5.52 µM); MIC [9]: 4 µg/mL (≈ 2.76 µM); MIC [11]: > 32 µg/mL
16 | CC1=COC2=C(C)C(=O)C(=O)c3c(CCC(C)C)ccc1c32 | 8 µg/mL (≈ 27 µM) | 16 µg/mL (≈ 54 µM) | 
17 | CCCc1ccc2c3c1C(=O)C(=O)C(C)=C3OC=C2C | 1 µg/mL (≈ 3.73 µM) | 4 µg/mL (≈ 14.9 µM) | 
18 | CC(=O)C1=C2OC=C(C)c3ccc(C)c(c32)C(=O)C1=O | 16 µg/mL (≈ 59.6 µM) | 32 µg/mL (≈ 119 µM) | 
19 | CCCCCc1ccc2c3c1C(=O)C(=O)C(C)=C3OC=C2C | 4 µg/mL (≈ 13.5 µM) | 8 µg/mL (≈ 27 µM) | 
20 | CCCCCCc1ccc2c3c1C(=O)C(=O)C(C)=C3OC=C2C | 8 µg/mL (≈ 25.8 µM) | 16 µg/mL (≈ 51.5 µM) | 
